Consider one compound from ChEMBL document CHEMBL1132277, “Probing the binding of indolactam-V to protein kinase C through site-directed mutagenesis and computational docking simulations” (J Med Chem, 1999).

Assay [1] has as its target T1, Protein kinase C delta type (Mus musculus, UniProt P28867). Put plainly: Binding of Indolactam-V(ILV) to mutant Protein kinase C delta C1b domain (Gln27 to Val). In outline: (§1)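 GST fusions of PKCδ C1b domains (wild type or point mutants) expressed in E. coli, used purified or as total lysates. Incubated 5 min at 18 °C with [3H]PDBu, phosphatidylserine, 1 mM EGTA and varying unlabelled (–)-ILV. Bound ligand separated by 35% poly(ethylene glycol) precipitation and centrifugation, then supernatant and pellet counted. Final ligand concentrations used in calculations. Where [3H]PDBu binding was insufficient, ILV affinity was left undetermined.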

Assay [2] deals with T1, Protein kinase C delta type. Put plainly: Binding of Indolactam-V(ILV) to wild-type Protein kinase C delta C1b domain. The method, boiled down: as §1
The target is the same in assay [3]. Put plainly: Binding of Indolactam-V(ILV) to mutant Protein kinase C delta C1b domain (Pro11 to Gly). The method, boiled down: as §1
Assay [4] has the same target. Put plainly: Binding of Indolactam-V(ILV) to mutant Protein kinase C delta C1b domain (Thr12 to Gly). The method, boiled down:
as §1

For assay [5] the target is unchanged. Put plainly: Binding of Indolactam-V(ILV) to mutant Protein kinase C delta C1b domain (Leu20 to Gly). In outline: as §1
Assay [6] shares this target. Kind of assay: Binding of Indolactam-V(ILV) to mutant Protein kinase C delta C1b domain (Tyr8 to Gly). In outline:
as §1

Assay [7] has the same target. Put plainly: Binding of Indolactam-V(ILV) to mutant Protein kinase C delta C1b domain (Phe13 to Gly). The method, boiled down: as §1

T1 sequence (P28867 whole entry, the tested form may be a part): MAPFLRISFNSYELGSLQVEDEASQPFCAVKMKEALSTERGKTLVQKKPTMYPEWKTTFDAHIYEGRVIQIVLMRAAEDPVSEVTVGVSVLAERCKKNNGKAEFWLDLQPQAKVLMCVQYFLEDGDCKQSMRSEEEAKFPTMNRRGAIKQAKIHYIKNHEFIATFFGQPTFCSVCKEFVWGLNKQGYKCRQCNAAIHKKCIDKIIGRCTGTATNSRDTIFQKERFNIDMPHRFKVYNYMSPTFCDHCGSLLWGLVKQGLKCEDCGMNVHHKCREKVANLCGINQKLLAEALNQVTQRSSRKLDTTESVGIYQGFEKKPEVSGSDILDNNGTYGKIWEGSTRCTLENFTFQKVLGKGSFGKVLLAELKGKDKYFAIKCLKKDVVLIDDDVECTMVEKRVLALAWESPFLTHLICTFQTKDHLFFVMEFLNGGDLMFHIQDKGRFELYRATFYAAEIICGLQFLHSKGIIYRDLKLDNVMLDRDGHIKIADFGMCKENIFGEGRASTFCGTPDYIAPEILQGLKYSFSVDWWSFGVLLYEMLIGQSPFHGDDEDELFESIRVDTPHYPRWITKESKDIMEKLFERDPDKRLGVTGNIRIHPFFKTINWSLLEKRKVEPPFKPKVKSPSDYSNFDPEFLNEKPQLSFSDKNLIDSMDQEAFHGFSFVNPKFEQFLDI

As usually defined, the Ki is a dissociation constant, usually derived from enzyme kinetics or from competition with a known ligand. Take `CC(C)[C@H]1C(=O)N[C@H](CO)Cc2c[nH]c3cccc(c23)N1C` [INDOLACTUM]: the Ki in assay [1] turned out to be 1100 nM; in assay [2] it was 2.01 nM; in assay [3] it was 7080 nM; in assay [4], 25.3 nM; in assay [5] it was 66.2 nM; in assay [6] it was 658 nM. In assay [7], this compound registered a Ki of 10.9 nM.
